Reference: PubChem BioAssay
Values joined by “and” are separate entries in the source; they are usually repeats but may differ in a detail not shown here. Equal values may be shown once. Active and inactive are the calls of the source.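 The calls were made as follows, unless noted: active = viability at or below 10% of carrier control in both of two separate runs; inconclusive = viability at or below 10% in only one of the two runs; inactive = the rest.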

Key:
[1] = reduced viability of SK-BR-3 breast cancer cells – cell-based, 24 h, human, pilot screen (AID 572); conditions: SK-BR-3 viability, CellTiter-Glo luminescence, at 10 µM, stronger effect = lower value;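 also: compound exposure lasted between 18 and 24 h rather than exactly 24 h; 100% = carrier-treated control wells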
[2] = HUVEC growth inhibition – cell-based, human, primary screen (AID 575;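 active = viability at or below 30% in both replicate assays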;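 also: 100% = median of untreated cell wells with 0.1% DMSO on each plate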); conditions: HUVEC proliferation, CellTiter-Glo luminescence, 72 h; at 10 µM; stronger effect = lower value
Method in brief: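 system = HUVEC primary cells | amount = 1250 cells/well | buffer or medium = supplemented EBM, 2% fetal bovine serum | dosing = single-point 10 µM, DMSO 0.1% final | times = 72 h compound incubation | detection = CTG luminescence | read-out = % viability relative to median vehicle-well signal on each plate | control set = vehicle and MePR control wells | format = collagen-coated 384-well format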

[3] = H69AR cell proliferation blockers – human, duplicate replicates, primary screen (AID 580;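 active = viability at or under a set limit in both replicates, limit being median viability minus 3 SD, cut at about 48% in these data, passing the limit was not always enough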;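 also: 100% = mean luminescence of untreated wells and 0% = no signal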); conditions: H69AR lung tumor cells viability, ATP luminescence, 72 h; at 10 µM; stronger effect = lower value
[4] = MRP1 drug-resistance reversers in H69AR cells – cell-based, doxorubicin co-treatment, pilot screen (AID 601;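 active = viability loss from added drug above about 55%, and viability with drug at most 40%, in both replicates, limit read from the data, passing the limit was not always enough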); conditions: CellTiter-Glo, 72 h, at 10 µM; for differential viability (reversal): stronger effect = higher value
[5] = yeast transport mutant growth inhibition pilot in 384-well plates, post-Golgi transport modulator project (AID 636; in the data active = inhibition above about 31%); conditions: absorbance 615 nm, about 18 h, stronger effect = higher value
[6] = growth suppression of yeast trafficking mutant, preliminary HTS, modulators of trafficking downstream of Golgi apparatus project, 1536-format plate, OD 615 nm (AID 637; in the data active = inhibition above about 30%); conditions: yeast transport mutant growth, absorbance 615 nm, 18 h; stronger effect = higher value
[7] = H69AR cells + 2 uM doxorubicin, measured here: viability with 2 uM doxorubicin, stronger effect = lower value
[8] = H69AR cells, compound alone cytotoxicity

SMILES: CCC1(C(=O)OC)NC(c2cccc(F)c2)C2C(=O)N(C)C(=O)C21 (centres undefined)
- viability [1]: 91% (inactive)
- viability [2]: 96.1% (inactive)
- viability [3]: 88.3% (inactive)
- differential viability (reversal) ([4]; H69AR cells + 2 uM doxorubicin): -1.59% (inactive)
- viability [4, 7]: 89.8%
- viability [4, 8]: 88.3%
- inhibition [5]: -6.08% (inactive)
- inhibition [6]: 0.73% (inactive)

SMILES: CN1CCN(S(=O)(=O)c2ccc(NC(=O)Nc3cccc(Cl)c3)cc2)CC1
- viability [1]: 96% (inactive)
- viability [2]: 4.34% (active)
- viability [3]: 65% (inactive)
- differential viability (reversal) ([4]; H69AR cells + 2 uM doxorubicin): -8.79% (inactive)
- viability [4, 7]: 73.8%
- viability [4, 8]: 65%
- inhibition [5]: -3.6% (inactive)
- inhibition [6]: 1.31% (inactive)

SMILES: O=S(=O)(NCc1ccccn1)c1ccc2c(c1)OCCO2
- viability [1]: 115% (inactive)
- viability [2]: 114% (inactive)
- viability [3]: 109% (inactive)
- differential viability (reversal) ([4]; H69AR cells + 2 uM doxorubicin): 0.755% (inactive)
- viability [4, 7]: 108%
- viability [4, 8]: 109%
- inhibition [5]: -0.81% (inactive)
- inhibition [6]: 0.18% (inactive)

SMILES: CC(=O)Nc1c(O)n(C)c2ccccc12
- viability [1]: 65% (inactive)
- viability [2]: 103% (inactive)
- viability [3]: 96.3% (inactive)
- differential viability (reversal) ([4]; H69AR cells + 2 uM doxorubicin): -14.5% (inactive)
- viability [4, 7]: 111%
- viability [4, 8]: 96.3%
- inhibition [5]: -5.75% (inactive)
- inhibition [6]: 4.55% (inactive)

SMILES: O=C1c2ccccc2S(=O)(=O)N1Cc1nnc(-c2ccccc2Br)o1
- viability [1]: 88% (inactive)
- viability [2]: 102% (inactive)
- viability [3]: 95% (inactive)
- differential viability (reversal) ([4]; H69AR cells + 2 uM doxorubicin): 17% (inactive)
- viability [4, 7]: 78%
- viability [4, 8]: 95%
- inhibition [5]: -5.62% (inactive)
- inhibition [6]: 0.32% (inactive)

SMILES: CCC(CCC(=O)Nc1cccc(C(=O)O)c1)C(=O)O (centres undefined)
- viability [1]: 62% (inactive)
- viability [2]: 107% (inactive)
- viability [3]: 103% (inactive)
- differential viability (reversal) ([4]; H69AR cells + 2 uM doxorubicin): 2.19% (inactive)
- viability [4, 7]: 101%
- viability [4, 8]: 103%
- inhibition [5]: -0.82% (inactive)
- inhibition [6]: 2.36% (inactive)

SMILES: CCOC(=O)CNC(=O)CSc1nc(N(C)C)nc(N2CCOCC2)n1
- viability [1]: 88% (inactive)
- viability [2]: 98.1% (inactive)
- viability [3]: 89.2% (inactive)
- differential viability (reversal) ([4]; H69AR cells + 2 uM doxorubicin): 2.04% (inactive)
- viability [4, 7]: 87.1%
- viability [4, 8]: 89.2%
- inhibition [5]: -9.86% (inactive)
- inhibition [6]: 6.45% (inactive)

SMILES: CCCn1c(=NC(C)=O)c(C#N)cc2c(=O)n3cccc(C)c3nc21
- viability [1]: 89% (inactive)
- viability [2]: 108% (inactive)
- viability [3]: 87.3% (inactive)
- differential viability (reversal) ([4]; H69AR cells + 2 uM doxorubicin): -3.01% (inactive)
- viability [4, 7]: 90.3%
- viability [4, 8]: 87.3%
- inhibition [5]: 0.81% (inactive)
- inhibition [6]: -3.45% (inactive)

SMILES: CCOCCCn1c(=NC(C)=O)c(C(=O)OCC)cc2c(=O)n3ccccc3nc21
- viability [1]: 82% (inactive)
- viability [2]: 108% (inactive)
- viability [3]: 90.5% (inactive)
- differential viability (reversal) ([4]; H69AR cells + 2 uM doxorubicin): 43.1% (inactive)
- viability [4, 7]: 47.4%
- viability [4, 8]: 90.5%
- inhibition [5]: -0.68% (inactive)
- inhibition [6]: 2% (inactive)

SMILES: CC1=C(C(=O)Nc2ccccc2C)C(c2ccc(C)o2)N2C(=O)CSC2=N1 (centres undefined)
- viability [1]: 105% (inactive)
- viability [2]: 106% (inactive)
- viability [3]: 96.4% (inactive)
- differential viability (reversal) ([4]; H69AR cells + 2 uM doxorubicin): 8.25% (inactive)
- viability [4, 7]: 88.2%
- viability [4, 8]: 96.4%
- inhibition [5]: -9.04% (inactive)
- inhibition [6]: 2.26% (inactive)

SMILES: CCCCn1c(=O)[nH]c(=O)c2c1nc(COc1ccc(C#N)cc1)n2CCC
- viability [1]: 106% (inactive)
- viability [2]: 83.1% (inactive)
- viability [3]: 88% (inactive)
- differential viability (reversal) ([4]; H69AR cells + 2 uM doxorubicin): 11.3% (inactive)
- viability [4, 7]: 76.7%
- viability [4, 8]: 88%
- inhibition [5]: -1.04% (inactive)
- inhibition [6]: -2.46% (inactive)

SMILES: CC1(C)O[C@@H]2C[C@H]3[C@@H]4C[C@H](F)C5=CC(=O)CC[C@]5(C)[C@H]4[C@@H](O)C[C@]3(C)[C@]2(C(=O)CO)O1
- viability [1]: 104% (inactive)
- viability [2]: 107% (inactive)
- viability [3]: 95.2% (inactive)
- differential viability (reversal) ([4]; H69AR cells + 2 uM doxorubicin): -2.5% (inactive)
- viability [4, 7]: 97.7%
- viability [4, 8]: 95.2%
- inhibition [5]: -5.45% (inactive)
- inhibition [6]: -0.5% (inactive)

SMILES: O=C(NCCN1CCOCC1)NC1(C(F)(F)F)Oc2ccc(Cl)cc2O1 (centres undefined)
- viability [1]: 107% (inactive)
- viability [2]: 57.1% (inactive)
- viability [3]: 22.6% (active)
- differential viability (reversal) ([4]; H69AR cells + 2 uM doxorubicin): -16.8% (inactive)
- viability [4, 7]: 39.5%
- viability [4, 8]: 22.6%
- inhibition [5]: -7.53% (inactive)
- inhibition [6]: 0% (inactive)

SMILES: CS(=O)(=O)N1CCCC(C(=O)N2CCOCC2)C1 (centres undefined)
- viability [1]: 97% (inactive)
- viability [2]: 108% (inactive)
- viability [3]: 98.3% (inactive)
- differential viability (reversal) ([4]; H69AR cells + 2 uM doxorubicin): 4.13% (inactive)
- viability [4, 7]: 94.2%
- viability [4, 8]: 98.3%
- inhibition [5]: -2.6% (inactive)
- inhibition [6]: -1.15% (inactive)

SMILES: COc1ccc(NC(=O)N2CCC(c3nc(-c4cccs4)no3)CC2)cc1
- viability [1]: 121% (inactive)
- viability [2]: 98.3% (inactive)
- viability [3]: 95.6% (inactive)
- differential viability (reversal) ([4]; H69AR cells + 2 uM doxorubicin): 15.4% (inactive)
- viability [4, 7]: 80.2%
- viability [4, 8]: 95.6%
- inhibition [5]: -2.4% (inactive)
- inhibition [6]: 0.73% (inactive)

SMILES: CC(=O)C1=C(O)C(=O)N(C2CCCCC2)C1c1ccccc1 (centres undefined)
- viability [1]: 107% (inactive)
- viability [2]: 98.6% (inactive)
- viability [3]: 97.3% (inactive)
- differential viability (reversal) ([4]; H69AR cells + 2 uM doxorubicin): 10.9% (inactive)
- viability [4, 7]: 86.4%
- viability [4, 8]: 97.3%
- inhibition [5]: -8.08% (inactive)
- inhibition [6]: 5.32% (inactive)

SMILES: Nc1nc(Cl)nc2c1ncn2[C@H]1C[C@H](O)[C@@H](CO)O1
- viability [1]: 116% (inactive) and 105% (inactive)
- viability [2]: 67% (inactive) and 36.3% (inactive)
- viability [3]: 93.8% (inactive)
- differential viability (reversal) ([4]; H69AR cells + 2 uM doxorubicin): -9.28% (inactive) and -31.8% (inactive)
- viability [4, 7]: 103% and 81.2%
- viability [4, 8]: 93.8% and 49.4%
- inhibition [5]: 2.34% (inactive) and 0.52% (inactive)
- inhibition [6]: 1% (inactive) and -1% (inactive)

SMILES: O=C(NC1CCCCC1NC(=O)c1ccco1)c1ccco1 (centres undefined)
- viability [1]: 93% (inactive)
- viability [2]: 94.2% (inactive)
- viability [3]: 90% (inactive)
- differential viability (reversal) ([4]; H69AR cells + 2 uM doxorubicin): -4.53% (inactive)
- viability [4, 7]: 94.5%
- viability [4, 8]: 90%
- inhibition [5]: 0.53% (inactive)
- inhibition [6]: 3.27% (inactive)

SMILES: CCn1c(SCC(=O)c2ccc(C)cc2)nnc1-c1ccoc1C
- viability [1]: 89% (inactive)
- viability [2]: 114% (inactive)
- viability [3]: 108% (inactive)
- differential viability (reversal) ([4]; H69AR cells + 2 uM doxorubicin): 8.75% (inactive)
- viability [4, 7]: 99.2%
- viability [4, 8]: 108%
- inhibition [5]: -5.14% (inactive)
- inhibition [6]: 0.36% (inactive)

SMILES: O=C(Nc1ncc2c(n1)CC(c1ccccc1)CC2=O)c1ccco1 (centres undefined)
- viability [1]: 102% (inactive)
- viability [2]: 98.3% (inactive)
- viability [3]: 81.8% (inactive)
- differential viability (reversal) ([4]; H69AR cells + 2 uM doxorubicin): 5.16% (inactive)
- viability [4, 7]: 76.7%
- viability [4, 8]: 81.8%
- inhibition [5]: -5.21% (inactive)
- inhibition [6]: -0.16% (inactive)

SMILES: Cc1onc(-c2ccccc2)c1C(=O)Nc1sc2c(c1C(N)=O)CCC2
- viability [1]: 88.5% (inactive)
- viability [2]: 53.5% (inactive)
- viability [3]: 62.1% (inactive)
- differential viability (reversal) ([4]; H69AR cells + 2 uM doxorubicin): -20.8% (inactive)
- viability [4, 7]: 82.8%
- viability [4, 8]: 62.1%
- inhibition [5]: -1.71% (inactive)
- inhibition [6]: -1% (inactive)

SMILES: CCOC(=O)N1CCN(C(=O)COc2cc(=O)n(C)c3ccccc23)CC1
- viability [1]: 98% (inactive)
- viability [2]: 98.2% (inactive)
- viability [3]: 98.2% (inactive)
- differential viability (reversal) ([4]; H69AR cells + 2 uM doxorubicin): 16.7% (inactive)
- viability [4, 7]: 81.5%
- viability [4, 8]: 98.2%
- inhibition [5]: 0.91% (inactive)
- inhibition [6]: 15.9% (inactive)

SMILES: Fc1cccc(NCc2cn3ccccc3n2)c1
- viability [1]: 81% (inactive)
- viability [2]: 105% (inactive)
- viability [3]: 87.6% (inactive)
- differential viability (reversal) ([4]; H69AR cells + 2 uM doxorubicin): -1.66% (inactive)
- viability [4, 7]: 89.2%
- viability [4, 8]: 87.6%
- inhibition [5]: -5% (inactive)
- inhibition [6]: 21.4% (inactive)
